This note sets out measurements from ChEMBL document CHEMBL3627612, “Hirsutinolide Series Inhibit Stat3 Activity, Alter GCN1, MAP1B, Hsp105, G6PD, Vimentin, TrxR1, and Importin α-2 Expression, and Induce Antitumor Effects against Human Glioma” (J Med Chem, 2015).

Activity calls are given as the source filed them. The rule behind the calls is not given here.

Data set [1] relates to MCF7. The data set can be described thus: Antiproliferative activity against human MCF7 cells for 72 hrs by cyquant assay. The class given is functional, cell-based. As to conditions: MCF7, 72 h. Summed up: (§1)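 CyQuant proliferation assay after 72 h compound exposure of cultured cells; relative viability normalized to DMSO-treated control; IC50 values derived. Glioma lines grown in RPMI or DMEM with 10% FBS and 1% nonessential amino acids.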

Data set [2] in a line: Antiproliferative activity against human Glioma (G10) patient derived xenograft cells at 5 uM after 72 hrs by cyquant assay. Format: functional, Glioma cell.
A short description of data set [3]: Antiproliferative activity against human Glioma (G22) patient derived xenograft cells at 5 uM after 72 hrs by cyquant assay. Format: functional, Glioma cell. (In xenograft studies the graft and the host belong to different species.)
The nature of data set [4]: Antiproliferative activity against human Glioma (G12) patient derived xenograft cells at 5 uM after 72 hrs by cyquant assay. The class given is functional, Glioma cell.
Data set [5] can be described thus: Cytotoxicity against mouse NIH/3T3 cells at 5uM after 72 hrs by cyquant cells. The class given is cell-based. Conditions: nih3t3, 72 h. Summed up: as §1
The subject of data set [6] is MCF7. Description: Anticlonogenic activity against human MCF7 cells for 72 hrs measured after 4 weeks by crystal-violet staining based assay. Format: functional, cell-based. Summed up: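 Single-cell seeding at 250 cells per well; cells treated once the next day for 72 h with 0–5 μM compound, then grown until large colonies were visible (NIH3T3 1 week, MDA-MB-231 and U251MG 2 weeks, MCF-7 4 weeks). Colonies stained with crystal violet for 4 h, imaged and counted.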

The next data set relates to U-251. Description: Inhibition of cell migration in human U251MG cells at 5 uM after 19 hrs by wound healing assay. The class given is functional, cell-based. Summed up: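 Scratch assay: sub-confluent U251MG monolayers wounded with pipette tips, treated once with 0–5 μM compound or DMSO, allowed to migrate into the denuded area over 19 h. Imaged at 10× on an inverted microscope.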

The next data set concerns Glioma cell. The data set can be described thus: Effect on cell morphology in human Glioma (G22) patient derived xenograft cells assessed as 3D spheroids formation at 5 uM for 24 hrs measured after 48 hrs by inverted fluorescence microscope analysis. The class given is functional. Summed up:
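G22 patient-derived xenograft glioma cells seeded at 1,000 cells/well in ultra-low-binding round-bottom wells, grown 48 h into 3D spheroids, then treated once with 5 μM compound or DMSO; matrigel added after 24 h. Spheroids imaged at 5× magnification on an inverted fluorescence microscope every 24 h for up to 120 h.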

The target in data set [7] is Signal transducer and activator of transcription 3 (Mus musculus) (UniProt P42227). Description: Inhibition of Stat3 dimer DNA binding activity in EGF-stimulated mouse NIH3T3 nuclear extract expressing human EGFR assessed as residual activity at 5 uM preincubated for 30 mins followed by addition of radiolabeled probe hSIE for 30 mins by EMSA.
Chain of Signal transducer and activator of transcription 3 (Mus musculus) (P42227 whole entry): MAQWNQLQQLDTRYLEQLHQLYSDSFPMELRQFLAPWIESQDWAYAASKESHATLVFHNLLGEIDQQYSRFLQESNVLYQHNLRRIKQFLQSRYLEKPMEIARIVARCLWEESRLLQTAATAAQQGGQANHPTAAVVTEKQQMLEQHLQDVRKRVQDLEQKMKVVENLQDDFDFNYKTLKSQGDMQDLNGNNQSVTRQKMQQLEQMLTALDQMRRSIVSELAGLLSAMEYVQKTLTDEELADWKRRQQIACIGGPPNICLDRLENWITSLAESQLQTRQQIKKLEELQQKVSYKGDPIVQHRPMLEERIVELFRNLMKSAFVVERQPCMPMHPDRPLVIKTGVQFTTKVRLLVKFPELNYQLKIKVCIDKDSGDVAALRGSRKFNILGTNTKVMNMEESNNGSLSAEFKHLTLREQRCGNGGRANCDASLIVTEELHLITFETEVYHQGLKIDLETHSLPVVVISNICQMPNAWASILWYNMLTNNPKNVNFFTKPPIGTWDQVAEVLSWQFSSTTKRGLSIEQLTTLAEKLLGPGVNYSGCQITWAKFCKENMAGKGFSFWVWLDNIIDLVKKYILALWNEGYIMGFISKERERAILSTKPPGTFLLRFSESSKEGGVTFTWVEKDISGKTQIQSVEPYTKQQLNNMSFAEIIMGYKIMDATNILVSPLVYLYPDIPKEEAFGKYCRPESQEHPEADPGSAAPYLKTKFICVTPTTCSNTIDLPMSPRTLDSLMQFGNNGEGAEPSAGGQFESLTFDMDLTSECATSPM
Data set [8] concerns the target T1, Signal transducer and activator of transcription 1 (Mus musculus) (UniProt P42225).
T1 sequence (whole entry): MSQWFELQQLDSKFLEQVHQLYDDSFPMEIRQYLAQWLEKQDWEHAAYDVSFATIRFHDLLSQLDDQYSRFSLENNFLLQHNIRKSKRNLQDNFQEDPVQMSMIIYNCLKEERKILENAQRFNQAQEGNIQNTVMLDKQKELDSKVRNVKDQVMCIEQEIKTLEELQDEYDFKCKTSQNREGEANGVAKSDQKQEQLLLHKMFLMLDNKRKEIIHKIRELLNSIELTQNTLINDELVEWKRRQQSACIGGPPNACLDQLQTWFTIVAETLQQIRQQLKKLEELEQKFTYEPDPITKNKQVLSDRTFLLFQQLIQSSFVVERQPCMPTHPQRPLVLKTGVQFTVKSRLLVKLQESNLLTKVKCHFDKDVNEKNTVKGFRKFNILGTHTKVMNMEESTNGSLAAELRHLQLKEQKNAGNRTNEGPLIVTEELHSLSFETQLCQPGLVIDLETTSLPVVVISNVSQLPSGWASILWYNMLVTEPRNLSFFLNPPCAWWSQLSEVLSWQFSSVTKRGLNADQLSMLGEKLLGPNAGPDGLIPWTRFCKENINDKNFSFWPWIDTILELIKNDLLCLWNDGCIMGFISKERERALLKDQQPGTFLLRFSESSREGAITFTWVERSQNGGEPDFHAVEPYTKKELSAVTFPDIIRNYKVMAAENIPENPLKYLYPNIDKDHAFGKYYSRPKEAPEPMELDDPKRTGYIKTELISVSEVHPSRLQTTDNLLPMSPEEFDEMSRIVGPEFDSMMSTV
The data set can be described thus: Inhibition of Stat1 dimer DNA binding activity in EGF-stimulated mouse NIH3T3 nuclear extract expressing human EGFR assessed as residual activity at 5 uM preincubated for 30 mins followed by addition of radiolabeled probe hSIE for 30 mins by EMSA.

For data set [9], the system named is NIH3T3. The data set can be described thus: Inhibition of Stat5 dimer DNA binding activity in EGF-stimulated mouse NIH3T3 nuclear extract expressing human EGFR at 5 uM preincubated for 30 mins followed by addition of radiolabeled probe MGFe for 30 mins by EMSA. The class given is cell-free. (In general: Mobility shift assays separate free from complexed probe on a gel.)

The target in data set [10] is T2, Signal transducer and activator of transcription 3 (Homo sapiens, UniProt P40763). Description: Inhibition of Stat3 dimer DNA binding activity in human U251MG cells nuclear extract after 1.5 hrs by EMSA using radiolabeled probe hSIE.
T2 sequence (P40763 whole entry): as the sequence (P42227 whole entry) above, with D760E counted along it
In data set [11] the target is T2, Signal transducer and activator of transcription 3. Description: Inhibition of Stat3 activity in human U251MG cells assessed as phosphorylated Stat3 level at 5 uM by immunoblot analysis. Format: cell-based. As to conditions: U-251, TDE = time-dependent effect. (In general: In western blotting, separated proteins are transferred to a membrane and probed.)
Data set [12] has the same target. The data set can be described thus: Inhibition of Stat3 activity in human glioma (G22) patient-derived mouse xenograft cells assessed as phosphorylated Stat3 level at 5 uM after 24 hrs by immunoblot analysis. Summed up:
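Cultured G22 glioma patient-derived mouse xenograft cells (DMEM, 5–10% heat-inactivated FBS) treated with 5 μM compound for 0–24 h. Whole-cell lysates immunoblotted for pStat3, Stat3, GAPDH.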

The test system of data set [13] is NIH3T3. Description: Modulation of EGF-induced Stat5 phosphorylation in mouse NIH3T3 cells expressing human EGFR at 5 uM preincubated for 3 hrs followed by stimulation with 1 ug/ml EGF for 12 mins by immunoblot analysis. Format: cell-based. Summed up: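 Whole-cell lysates of equal total protein from NIH3T3/hEGFR fibroblasts, pretreated with or without 5 μM compound (control 0.025% DMSO) for 3 h, then stimulated with 1 μg/ml EGF for 12 min. SDS-PAGE immunoblotting for pStat1/Stat1 and pStat5/Stat5 with β-actin or GAPDH loading controls. Representative of 2–4 independent determinations.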

Data set [14] deals with RAC-alpha serine/threonine-protein kinase (Homo sapiens) (UniProt P31749). Description: Modulation of Akt phosphorylation in human U251MG cells at 5 uM after 0.5 to 24 hrs by immunoblot analysis. The class given is cell-based. Conditions: U-251. Summed up: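 U251MG cells treated with 5 μM compound for 0–24 h; whole-cell lysates of equal total protein immunoblotted. Controls were 0.025% DMSO-treated cells. Representative of 2–4 independent determinations.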
Chain of RAC-alpha serine/threonine-protein kinase (Homo sapiens) (P31749 whole entry): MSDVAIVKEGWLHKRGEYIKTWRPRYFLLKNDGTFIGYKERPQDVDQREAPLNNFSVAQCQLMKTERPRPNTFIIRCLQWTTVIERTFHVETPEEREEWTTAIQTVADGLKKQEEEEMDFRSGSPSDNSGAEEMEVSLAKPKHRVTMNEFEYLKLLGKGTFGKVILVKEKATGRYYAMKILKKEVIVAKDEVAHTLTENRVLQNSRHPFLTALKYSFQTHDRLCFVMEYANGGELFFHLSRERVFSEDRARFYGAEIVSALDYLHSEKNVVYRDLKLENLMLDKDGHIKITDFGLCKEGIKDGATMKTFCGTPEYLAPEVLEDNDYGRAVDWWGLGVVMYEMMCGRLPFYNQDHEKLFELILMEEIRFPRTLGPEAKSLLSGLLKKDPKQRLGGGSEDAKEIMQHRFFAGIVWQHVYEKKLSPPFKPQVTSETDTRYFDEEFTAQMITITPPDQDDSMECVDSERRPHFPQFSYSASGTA

In data set [15] the target is T2, Signal transducer and activator of transcription 3. The data set can be described thus: Inhibition of orthovandate-induced Stat3 phosphorylation in human U251MG cells at 5 uM for 3 hrs by immunoblot analysis in presence of 10 to 300 uM orthovandate. Conditions: U-251. Format: cell-based. Summed up: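 U251MG cells treated with 5 μM compound for 3 h without or with 10–300 μM Na3VO4. Whole-cell lysates of equal total protein immunoblotted for pStat3 and Stat3. Controls were 0.025% DMSO. Representative of 2–4 determinations.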

The nature of data set [16]: Antiproliferative activity against human U373MG cells for 72 hrs by cyquant assay. Format: functional, cell-based, U-373MG ATCC. As to conditions: U373 MG. Summed up:
as §1

Data set [17] in a line: Antiproliferative activity against human SF295 cells for 72 hrs by cyquant assay. Format: functional, cell-based. Conditions: SF-295, 72 h. Summed up: as §1

One may read the IC50 as the concentration that gives 50% inhibition. `C/C=C(\C)C(=O)O[C@H]1C[C@@H](C)[C@]2(O)CC[C@](C)(/C=C3/OC(=O)C(COC(C)=O)=C31)O2`: the concentration for half-maximal inhibition (IC50) in the data set with MCF7 [1] was found to be 10.7 µM; in data set [10], 2200 nM; in [16] it was 3.5 µM; in [17] it was 7.5 µM. The “inhibition (INH)” value in data set [2] is 45%; in [3], 45%; in data set [4], 25%. Also, the Activity entry is “Toxic” in [5], “Dose-dependent effect” with MCF7 [6], 49% in [7] and 68% in [8]. Moreover, the inhibition entry (in the data set on U-251; in [15]) was “Active” throughout. For the same compound, the outcome in the data set with Glioma cell was Active. Also, the inhibition entry (with NIH3T3 [9]; in [12]; with NIH3T3 [13]) was “inactive” in each case. In addition, in data set [11], the inhibition result was “tde”. Besides, the outcome in data set [14] was inactive.
Regarding `C/C=C(\C)C(=O)O[C@H]1C[C@@H](C)[C@]2(OC)CC[C@](C)(/C=C3/OC(=O)C(COC(C)=O)=C31)O2`, the half-inhibitory concentration (IC50) with MCF7 [1] turned out to be 7.6 µM; in data set [10] it was 3200 nM; in data set [16], 6.6 µM; in data set [17] it was 8.2 µM. Also, the “inhibition (INH)” value in [2] is reported as 45%; in [3], 45%; in [4] it was 25%. In addition, the Activity entry in data set [5] is “Toxic”; in the data set with MCF7 [6], “Dose-dependent effect”; in [7] it was 31%; in [8] it was 49%. Moreover, the inhibition result (in the data set on U-251; in data set [15]) was “Active” throughout. Further, the outcome with Glioma cell was Active. Moreover, the inhibition result (with NIH3T3 [9]; in [12]; with NIH3T3 [13]) was “inactive” in each case. Moreover, in [11], the inhibition result was “tde”. Besides, the outcome in [14] was inactive.
Regarding `C/C=C(\C)C(=O)OCC1=C2/C(=C\[C@@]3(C)CC[C@](O)(O3)[C@H](C)C[C@@H]2O)OC1=O`, the 50% inhibitory concentration (IC50) in the data set on MCF7 [1] stood at 4.8 µM; in data set [10], 2600 nM; in data set [16], 6.5 µM; in data set [17] it was 9.6 µM. Also, the results for the “inhibition (INH)” value in [2], in [3] and in [4] were 45%, 45% and 25%, respectively. Moreover, the Activity result in [5] is “Non-toxic”; in the data set with MCF7 [6], “Dose-dependent effect”; in data set [7] it was 8%; in data set [8], 36%. Also, the inhibition entry (in the data set with U-251; in data set [15]) was “Active” each time. Moreover, the outcome in the data set with Glioma cell was Active. For the same compound, the inhibition entry (in the data set on NIH3T3 [9]; in [12]; in the data set with NIH3T3 [13]) was “inactive” throughout. Further, in data set [11], the inhibition entry is “tde”. Besides, the outcome in data set [14] was inactive.
